Measurements from ChEMBL document CHEMBL1123129, “Hypolipidemic activity of indan-1,3-dione derivatives in rodents” (J Med Chem, 1985).

Experiments:
Assay type in all cases: functional
Mus musculus [1] = assay: Hypolipidemic activity in CF1 male mice at a dose of 20 mg/kg per day, serum cholesterol measured on the 16th day
How it was run: (§1)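 CF1 male mice (~30 g) were given 20 mg/kg per day ip at 11:00 a.m.; N = 6 per group. Tail-vein serum was collected in nonheparinized microcapillaries. Cholesterol was measured on days 9 and 16 by modified Liebermann–Burchard on duplicate 25 µL samples. Triglyceride was measured on day 16 in a separate group, duplicate 50 µL. Values are % control ± SD; Student's t test.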

Mus musculus [2] = assay: Hypolipidemic activity in CF1 male mice at a dose of 20 mg/kg per day, serum cholesterol measured on the 9th day; how it was run: as §1
Mus musculus [3] = assay: Hypolipidemic activity in CF1 male mice at a dose of 20 mg/kg per day, serum triglyceride measured on the 16th day; how it was run: as §1
Mus musculus [4] = assay: Compound was evaluated for the hypolipidemic activity in CF1 male mice at a dose of 20 mg/kg per day intraperitoneally of serum cholesterol at 9th day; details: route intraperitoneal; in the assay text read “150 mg/kg” for “20 mg/kg”
How it was run: (§2)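 CF1 male mice (~30 g) were dosed ip daily. Tail-vein blood was collected on day 9 and day 16 between 8:00 and 9:30 a.m. Serum cholesterol was measured by modified Liebermann–Burchard on duplicate 25-µL samples. Triglyceride was measured on day 16 in a separate group, duplicate 50-µL samples. Values are % control, mean ± SD, N = 6; Student's t test.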

Mus musculus [5] = assay: Compound was evaluated for the hypolipidemic activity in CF1 male mice at a dose of 20 mg/kg per day intraperitoneally for serum triglyceride at 16th day.; details: route intraperitoneal; how it was run: as §2
Mus musculus [6] = assay: Compound was evaluated for the hypolipidemic activity in CF1 male mice at a dose of 20 mg/kg per day intraperitoneally for serum cholesterol at 16th day.; details: route intraperitoneal; how it was run: as §2

| Compound | Serum cholesterol, % of control (Mus musculus [1]) [%] | Serum cholesterol, % of control (Mus musculus [2]) [%] | Serum triglyceride, % of control (Mus musculus [3]) [%] | Control (Mus musculus [4]) [%] | Control (Mus musculus [5]) [%] | Control (Mus musculus [6]) [%] |
| --- | --- | --- | --- | --- | --- | --- |
| Cc1ccc(C2C(=O)c3ccccc3C2=O)cc1 | 65 | 68 | 42 | – | – | – |
| CCOc1ccc(C2C(=O)c3ccccc3C2=O)cc1 | 59 | 66 | 81 | – | – | – |
| O=C1c2ccccc2C(=O)C1c1ccc(-c2ccccc2)cc1 | 64 | 78 | 63 | – | – | – |
| Cc1ccc(C2C(=O)c3ccccc3C2=O)c(C)c1 | 54 | 61 | 58 | – | – | – |
| CCCC1C(=O)c2ccccc2C1=O | 66 | 68 | 52 | – | – | – |
| CCCCCC1C(=O)c2ccccc2C1=O | 64 | 65 | 70 | – | – | – |
| CCCCC1C(=O)c2ccccc2C1=O | 58 | 74 | 63 | – | – | – |
| O=C1c2ccccc2C(=O)C1c1ccc(Br)cc1 [BROMINDIONE] | 56 | 72 | 66 | – | – | – |
| COc1ccccc1C1C(=O)c2ccccc2C1=O | 72 | 79 | 48 | – | – | – |
| CC1C(=O)c2ccccc2C1=O | 58 | 74 | 61 | – | – | – |
| Cc1cccc(C2C(=O)c3ccccc3C2=O)c1 | 71 | 75 | 51 | – | – | – |
| O=C1c2ccccc2C(=O)C1c1ccccc1Cl | 56 | 75 | 55 | – | – | – |
| Cc1ccccc1C1C(=O)c2ccccc2C1=O | 69 | 73 | 49 | – | – | – |
| O=C1c2ccccc2C(=O)C1c1c(Cl)cccc1Cl | 68 | 71 | 61 | – | – | – |
| CCOC(=O)C(C)(C)Oc1ccc(Cl)cc1 [CLOFIBRATE] | 87 | – | 75 | 88 | – | – |
| CCC1C(=O)c2ccccc2C1=O | 60 | 63 | 63 | – | – | – |
| O=C1c2ccccc2C(=O)C1c1cccc(Cl)c1 | 60 | 70 | 70 | – | – | – |
| O=C(O)c1ccccc1C1C(=O)c2ccccc2C1=O | – | 79 | – | – | 52 | 78 |
| O=C1CC(=O)c2ccccc21 | 60 | 74 | 79 | – | – | – |
| COc1ccc(C2C(=O)c3ccccc3C2=O)cc1OC | 69 | 75 | 66 | – | – | – |
| O=C1c2ccccc2C(=O)C1c1ccc2ccccc2c1 | 66 | 72 | 66 | – | – | – |
| O=C1c2ccccc2C(=O)C1c1ccc(Cl)c(Cl)c1 | 84 | 93 | 89 | – | – | – |
| COc1ccc(C2C(=O)c3ccccc3C2=O)c(OC)c1 | 74 | 89 | 87 | – | – | – |
| O=C1c2ccccc2C(=O)C1c1ccc(Cl)cc1Cl | 73 | 89 | 87 | – | – | – |
| COc1cccc(C2C(=O)c3ccccc3C2=O)c1 | 67 | 75 | 55 | – | – | – |
| O=C1c2ccccc2C(=O)C1c1ccc(Cl)cc1 [CLORINDIONE] | 63 | 64 | 47 | – | – | – |
| O=C(O)c1ccc(C2C(=O)c3ccccc3C2=O)cc1 | – | 95 | – | – | 95 | 78 |
| O=C1c2ccccc2C(=O)C1c1ccccc1 [PHENINDIONE] | 60 | 64 | 60 | – | – | – |
